In ChEMBL document CHEMBL1152227, “Structure-activity relationships of 1,4-dihydropyridines that act as enhancers of the vanilloid receptor 1 (TRPV1)” (Bioorg Med Chem, 2008):
Active and inactive are the calls of the source. No cut-off for these calls is given here.

What was measured:
[1] = molecular target: T1, Transient receptor potential cation channel subfamily V member 1 (Homo sapiens, UniProt Q8NER1); assay: Agonist-enhancing activity in epsilon-epitope tagged TRPV1 receptor expressed in mouse NIH3T3 cells assessed as capsaicin-induced 45Ca2+ influx at 100 uM by microplate liquid scintillation counter relative to capsaicin alone; assay type: functional, cell-based
T1 sequence (Q8NER1 whole entry): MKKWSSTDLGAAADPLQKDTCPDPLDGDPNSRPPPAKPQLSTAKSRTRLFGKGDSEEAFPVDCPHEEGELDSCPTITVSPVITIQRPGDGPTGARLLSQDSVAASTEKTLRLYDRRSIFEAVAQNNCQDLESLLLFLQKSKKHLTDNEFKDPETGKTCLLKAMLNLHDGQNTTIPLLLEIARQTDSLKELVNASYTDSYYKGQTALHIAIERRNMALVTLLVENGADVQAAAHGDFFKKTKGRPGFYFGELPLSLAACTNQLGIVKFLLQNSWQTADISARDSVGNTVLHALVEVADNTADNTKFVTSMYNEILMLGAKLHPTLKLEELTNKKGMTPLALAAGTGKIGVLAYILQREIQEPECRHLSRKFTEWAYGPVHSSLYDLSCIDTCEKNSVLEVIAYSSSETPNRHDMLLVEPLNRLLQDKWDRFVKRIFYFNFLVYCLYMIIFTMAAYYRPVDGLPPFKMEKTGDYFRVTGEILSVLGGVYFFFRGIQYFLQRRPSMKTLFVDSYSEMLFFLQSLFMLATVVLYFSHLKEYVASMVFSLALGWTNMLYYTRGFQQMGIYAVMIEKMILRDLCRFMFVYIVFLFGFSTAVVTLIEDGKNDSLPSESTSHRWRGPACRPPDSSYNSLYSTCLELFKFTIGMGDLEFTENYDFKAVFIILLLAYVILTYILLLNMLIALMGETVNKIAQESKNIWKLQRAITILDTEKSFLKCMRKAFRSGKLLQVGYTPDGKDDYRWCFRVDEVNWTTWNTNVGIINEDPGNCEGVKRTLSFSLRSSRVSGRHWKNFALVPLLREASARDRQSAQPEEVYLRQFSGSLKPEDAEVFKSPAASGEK
Outline: (§1)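 Stable ε-tagged TRPV1 NIH3T3 cells. Uptake with capsaicin 2 µM, 10 min at 20°C, 0.5 µCi/well 45Ca2+ in Tris-HBSS pH 7.5. Compound up to 100 µM, 2% DMSO, from 5 mM stocks, duplicate wells per concentration. Data normalized to capsaicin-only wells (100%). Variable-slope fit gave EC50 and ΔEmax; compounds too weak to fit were given ΔEmax at the top concentration.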

[2] = molecular target: Transient receptor potential cation channel subfamily V member 1 (Rattus norvegicus) (UniProt O35433); assay: Agonist activity at TRPV1 receptor in E15 rat primary dorsal root ganglion cells assessed as effect on 45Ca2+ influx by microplate liquid scintillation counter; assay type: functional, tissue-based
Chain of Transient receptor potential cation channel subfamily V member 1 (Rattus norvegicus) (O35433 whole entry, the tested form may be a part): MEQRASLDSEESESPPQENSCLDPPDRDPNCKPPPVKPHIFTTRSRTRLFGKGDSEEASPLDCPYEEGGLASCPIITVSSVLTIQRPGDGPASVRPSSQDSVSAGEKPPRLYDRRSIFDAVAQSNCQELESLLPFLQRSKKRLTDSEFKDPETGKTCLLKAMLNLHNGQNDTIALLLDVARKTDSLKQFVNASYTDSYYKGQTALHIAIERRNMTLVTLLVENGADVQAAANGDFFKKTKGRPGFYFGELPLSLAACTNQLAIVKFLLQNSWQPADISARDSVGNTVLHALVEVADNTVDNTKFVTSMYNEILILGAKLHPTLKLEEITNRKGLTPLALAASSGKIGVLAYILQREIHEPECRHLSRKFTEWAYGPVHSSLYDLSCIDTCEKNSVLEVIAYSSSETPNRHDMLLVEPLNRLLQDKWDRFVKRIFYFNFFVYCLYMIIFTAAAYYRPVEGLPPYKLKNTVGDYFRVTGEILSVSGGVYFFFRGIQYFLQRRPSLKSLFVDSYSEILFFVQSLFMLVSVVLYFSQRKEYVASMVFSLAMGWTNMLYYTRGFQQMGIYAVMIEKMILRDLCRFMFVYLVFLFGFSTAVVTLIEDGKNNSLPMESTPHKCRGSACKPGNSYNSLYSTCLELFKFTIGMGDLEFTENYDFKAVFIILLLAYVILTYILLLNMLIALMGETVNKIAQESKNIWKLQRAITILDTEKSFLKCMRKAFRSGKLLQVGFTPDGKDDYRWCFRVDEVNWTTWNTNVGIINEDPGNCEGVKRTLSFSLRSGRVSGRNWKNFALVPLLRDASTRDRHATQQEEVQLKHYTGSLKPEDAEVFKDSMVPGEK
Outline: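 DRGs from E15 rat embryos, enzymatically dissociated, grown 5–6 days at 35°C. Test compound given without capsaicin. 45Ca2+ uptake run 10 min at 20°C in Tris-buffered (pH 7.5) HBSS with 1 mM ascorbate, 10 µM CaCl2 and 0.8 mM MgCl2, with 0.5 µCi/well tracer. Cells were washed, lysed in RIPA and counted by scintillation.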

[3] = molecular target: T2, Adenosine receptor A3 (Rattus norvegicus) (UniProt P28647); assay: Binding affinity to rat adenosine A3 receptor
T2 sequence (whole entry): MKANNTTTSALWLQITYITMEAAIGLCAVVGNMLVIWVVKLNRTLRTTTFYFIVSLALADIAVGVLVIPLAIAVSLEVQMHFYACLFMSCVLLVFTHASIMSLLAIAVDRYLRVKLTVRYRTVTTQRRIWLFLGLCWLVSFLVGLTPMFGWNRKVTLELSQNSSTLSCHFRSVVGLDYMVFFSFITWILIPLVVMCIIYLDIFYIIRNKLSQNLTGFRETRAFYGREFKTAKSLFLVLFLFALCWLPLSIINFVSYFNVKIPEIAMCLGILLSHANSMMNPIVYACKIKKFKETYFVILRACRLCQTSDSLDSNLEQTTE

Adenosine receptor A3 = molecular target: T3, Adenosine receptor A3 (Homo sapiens, UniProt P0DMS8); assay: Binding affinity to human adenosine A3 receptor
T3 sequence (P0DMS8 whole entry): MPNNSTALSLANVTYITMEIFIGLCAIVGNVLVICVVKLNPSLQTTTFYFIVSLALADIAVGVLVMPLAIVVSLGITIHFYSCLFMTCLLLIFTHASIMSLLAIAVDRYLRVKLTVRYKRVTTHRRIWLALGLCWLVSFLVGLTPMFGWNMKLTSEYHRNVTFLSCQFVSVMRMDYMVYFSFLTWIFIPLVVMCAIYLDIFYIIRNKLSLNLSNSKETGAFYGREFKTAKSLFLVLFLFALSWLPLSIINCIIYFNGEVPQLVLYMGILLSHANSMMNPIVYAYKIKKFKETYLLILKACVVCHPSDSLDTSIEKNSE

[4] = molecular target: T1, Transient receptor potential cation channel subfamily V member 1; assay: Agonist activity at epsilon-epitope tagged TRPV1 receptor expressed in mouse NIH3T3 cells assessed as effect on 45Ca2+ influx by microplate liquid scintillation counter; assay type: functional, cell-based
Outline: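 NIH3T3 cells stably expressing ε-tagged TRPV1 were seeded the day before and grown at 35°C. Test compound given without capsaicin, top concentration 100 µM, 2% DMSO. 45Ca2+ uptake run 10 min at 20°C in Tris-HBSS (pH 7.5) with ascorbate, 10 µM Ca2+ and 0.8 mM Mg2+. Cells were washed, lysed in RIPA and counted by scintillation.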

[5] = molecular target: T1, Transient receptor potential cation channel subfamily V member 1; assay: Agonist-enhancing activity in epsilon-epitope tagged TRPV1 receptor expressed in mouse NIH3T3 cells assessed as capsaicin-induced 45Ca2+ influx by microplate liquid scintillation counter; assay type: functional, cell-based; outline: as §1
[6] = molecular target: Transient receptor potential cation channel subfamily V member 1 (Rattus norvegicus) (UniProt O35433); assay: Agonist-enhancing activity at TRPV1 receptor in E15 rat primary dorsal root ganglion cells assessed as increase in intracellular calcium levels at 10 uM by Fura-4F AM based fluorimetric method relative to capsaicin alone; assay type: functional, tissue-based
Outline: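 E15 rat DRG neurons on poly-ornithine/laminin coverslips, cultured 4–6 days. Loaded with 2.5 µM Fura-4F AM for 20 min at room temperature and perfused at 0.5 mL/min in pH 7.4 HEPES saline with ascorbate. Exposed 30 s to 200 nM capsaicin ± 10 µM compound, DMSO 0.04% in controls. 340/380 ratio read at 0.5 Hz and normalized to the 2-min baseline. Peak taken as the mean of 10 points, 3 coverslips per condition.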

[7] = molecular target: Transient receptor potential cation channel subfamily V member 1 (Rattus norvegicus) (UniProt O35433); assay: Agonist-enhancing activity at TRPV1 receptor in E15 rat primary dorsal root ganglion cells assessed as capsaicin-induced 45Ca2+ influx by microplate liquid scintillation counter relative to capsaicin alone; assay type: functional, tissue-based
Outline: (§2)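 E15 rat DRG cultures grown 5–6 days at 35°C. Uptake with capsaicin ~0.5 µM, 10 min at 20°C, 0.5 µCi/well 45Ca2+ in Tris-HBSS pH 7.5. Compound up to 50 µM, 0.2% DMSO, from 25 mM stocks. Counts normalized to in-plate capsaicin-only wells (100%, 4 wells). Variable-slope sigmoid fit gave EC50, Hill slope and ΔEmax.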

[8] = molecular target: Transient receptor potential cation channel subfamily V member 1 (Rattus norvegicus) (UniProt O35433); assay: Agonist-enhancing activity at TRPV1 receptor in E15 rat primary dorsal root ganglion cells assessed as capsaicin-induced 45Ca2+ influx by microplate liquid scintillation counter; assay type: functional, tissue-based; outline: as §2

SMILES | Emax [1] [%] | Activity [2] | Activity [3] | Ki (Adenosine receptor A3) [µM] | Activity [4] | EC50 [5] [µM] | Activity [6] [%] | Emax [7] [%] | Activity [5] | Activity [8]
CCOC(=O)C1=C(c2ccccc2)N=C(C)/C(=C(/O)OCC)C1C(OC)OC (stereo unspecified) | 114 | inactive | inactive | 15.3 | inactive | – | – | – | – | –
CCOC(=O)C1=C(c2ccccc2)N=C(C)/C(=C(/O)SCC)C1CC (stereo unspecified) | 435 | inactive | inactive | – | inactive | 28.1 | – | – | – | –
CCOC(=O)C1=C(c2ccccc2)N=C(C)/C(=C(/O)SCCOC)C1CC (stereo unspecified) | 626 | inactive | inactive | 4.58 | inactive | 21.3 | 13 | – | – | –
CCCC1=NC(c2ccccc2)=C(C(=O)OCC)C(CC)/C1=C(\O)SCC (stereo unspecified) | 148 | inactive | inactive | 2.09 | inactive | – | – | – | – | –
CCCC1C(C(=O)OCC)=C(c2ccccc2)N=C(C)/C1=C(/O)SCC (stereo unspecified) | 364 | inactive | inactive | – | inactive | 22.4 | – | 318 | – | –
CCOC(=O)C1=C(c2ccccc2)N=C(C)/C(=C(/O)OCC)C1CC (stereo unspecified) | 383 | inactive | inactive | – | inactive | – | – | – | – | –
CCOC(=O)C1=C(c2ccccc2)N=C(CC)/C(=C(/O)SCC)C1CC (stereo unspecified) | 257 | inactive | inactive | – | inactive | – | – | – | – | –
CO/C(O)=C1\C(C)=NC(C)=C([N+](=O)[O-])[C@H]1c1ccccc1C(F)(F)F | – | – | – | – | – | – | – | – | inactive | inactive
COC(=O)C1=C(C)NC(C)=C(C(=O)OCCN(C)Cc2ccccc2)C1c1cccc([N+](=O)[O-])c1 (stereo unspecified) | – | – | – | – | – | – | – | – | inactive | inactive
CCCC1C(C(=O)SCCc2ccccc2)=C(C)NC(c2ccccc2)=C1C(=O)OCC (racemic) | 360 | inactive | – | – | inactive | 27.6 | – | 231 | – | –
CCOC(=O)C1=C(c2cccc(F)c2)NC(C)=C(C(=O)SCC)C1CC (racemic) | 446 | inactive | – | – | inactive | 21.8 | – | 198 | – | –
CCOC(=O)C1=C(c2ccc(F)cc2)NC(C)=C(C(=O)SCCc2ccccc2)C1CC (racemic) | 232 | inactive | – | – | inactive | 51.6 | – | 148 | – | –
CCOC(=O)C1=C(C)NC(c2cccc(Cl)c2)=C(C(=O)OCC)C1CC (racemic) | 347 | inactive | – | – | inactive | 17.1 | – | 259 | – | –
CCOC(=O)C1=C(C)NC(c2ccc(F)cc2)=C(C(=O)OCC)C1CC (racemic) | 372 | inactive | – | – | inactive | 29.2 | – | 175 | – | –
CCOC(=O)C1=C(C)NC(c2cccc(F)c2)=C(C(=O)OCC)C1CC (racemic) | 403 | inactive | – | – | inactive | 26.7 | – | 206 | – | –
CCOC(=O)C1=C(c2ccc(F)cc2)NC(C)=C(C(=O)SCC)C1CC (racemic) | 409 | inactive | – | – | inactive | 28.4 | – | – | – | –
CCCC1C(C(=O)SCC)=C(C)NC(c2cccc(Cl)c2)=C1C(=O)OCC (racemic) | 177 | inactive | – | – | inactive | – | – | – | – | –
CCOC(=O)C1=C(C2CCCCC2)NC(C)=C(C(=O)SCC)C1CC (racemic) | 87 | inactive | – | – | inactive | – | – | – | – | –
CCOC(=O)C1=C(c2ccc(C#N)cc2)NC(C)=C(C(=O)SCC)C1CC (racemic) | 129 | inactive | – | – | inactive | – | – | – | – | –
CCOC(=O)C1=C(c2ccc(F)cc2)NC(C)=C(C(=O)SCC)C1C1CC1 (racemic) | 175 | inactive | – | – | inactive | – | – | – | – | –
CCOC(=O)C1=C(c2ccc([N+](=O)[O-])cc2)NC(C)=C(C(=O)SCCc2ccccc2)C1CC (racemic) | 101 | inactive | – | – | inactive | – | – | 117 | – | –
CCOC(=O)C1=C(c2ccc([N+](=O)[O-])cc2)NC(C)=C(C(=O)SCc2ccccc2)C1CC (racemic) | 98 | inactive | – | – | inactive | – | – | – | – | –
CCOC(=O)C1=C(c2ccc3ccccc3c2)NC(C)=C(C(=O)SCC)C1CC (racemic) | 116 | inactive | – | – | inactive | – | – | – | – | –
CCOC(=O)C1=C(c2cccc(Cl)c2)NC(C)=C(C(=O)SCCc2ccccc2)C1CC (racemic) | 194 | inactive | – | – | inactive | – | – | – | – | –
CCOC(=O)C1=C(c2ccccc2F)NC(C)=C(C(=O)SC(C)C)C1CC (racemic) | 124 | inactive | – | – | inactive | – | – | – | – | –
CCOC(=O)C1=C(c2ccccc2F)NC(C)=C(C(=O)SCC)C1CC (racemic) | 198 | inactive | – | – | inactive | – | – | – | – | –
CCOC(=O)C1=C(c2ccccc2F)NC(C)=C(C(=O)SCCc2ccccc2)C1CC (racemic) | 117 | inactive | – | – | inactive | – | – | – | – | –
CCOC(=O)C1=C(c2ccccc2F)NC(C)=C(C(=O)SCc2ccccc2)C1CC (racemic) | 123 | inactive | – | – | inactive | – | – | – | – | –
